Source: ChEMBL document CHEMBL5154815, “A Series of Substituted Bis-Aminotriazines Are Activators of the Natriuretic Peptide Receptor C” (J Med Chem, 2022)
Active and inactive are the calls of the source. The calls are words filed in the database; no cut-off is given here.

Columns and labels:
[1] = target: T1, Atrial natriuretic peptide receptor 3 (Mus musculus, UniProt P70180); test: Agonist activity at NPRC in knock out mouse mesenteric arteries assessed as vasorelaxation by Organ bath assay; format: tissue-based, Artery
T1 sequence (P70180 whole entry): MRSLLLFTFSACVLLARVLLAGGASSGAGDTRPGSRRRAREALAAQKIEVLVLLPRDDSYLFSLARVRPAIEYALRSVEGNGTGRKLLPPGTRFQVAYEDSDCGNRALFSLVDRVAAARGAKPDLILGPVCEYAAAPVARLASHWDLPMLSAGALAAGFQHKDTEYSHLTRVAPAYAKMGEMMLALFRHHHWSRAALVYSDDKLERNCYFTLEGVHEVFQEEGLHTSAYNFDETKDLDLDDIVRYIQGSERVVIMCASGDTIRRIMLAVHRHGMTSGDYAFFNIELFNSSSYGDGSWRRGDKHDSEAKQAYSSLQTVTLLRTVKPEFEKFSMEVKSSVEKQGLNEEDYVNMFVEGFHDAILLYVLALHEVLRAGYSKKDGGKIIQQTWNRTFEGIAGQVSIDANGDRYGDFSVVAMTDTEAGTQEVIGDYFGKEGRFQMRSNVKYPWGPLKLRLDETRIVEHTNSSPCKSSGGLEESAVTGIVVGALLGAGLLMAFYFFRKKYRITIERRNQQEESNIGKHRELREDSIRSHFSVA

[2] = AUC (0 to infinity) in fasted C57BL/6 mouse at 3 mg/kg, iv by LC-MS/MS analysis; format: ADME, organism-based; set-up: time infinity, dose 3 mg/kg, route iv; conditions: in vivo
[3] = Cmax in fasted C57BL/6 mouse at 10 mg/kg, po by LC-MS/MS analysis; format: ADME, organism-based; set-up: dose 10 mg/kg, route po; conditions: in vivo
Summary of the method: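 EDTA-K2 plasma was protein-precipitated with internal standard and centrifuged 20 min at 4 °C. Analysis by LC-MS/MS against a 1–1000 ng/mL calibration curve.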

[4] = target: T2, Atrial natriuretic peptide receptor 3 (Rattus norvegicus) (UniProt P41740); test: Agonist activity at NPRC in rat small mesenteric arteries assessed as inhibition of cANF4-23 induced vasorelaxation in presence of M372049 by Organ bath assay; format: tissue-based; conditions: Artery, filed as agonist
T2 sequence (whole entry): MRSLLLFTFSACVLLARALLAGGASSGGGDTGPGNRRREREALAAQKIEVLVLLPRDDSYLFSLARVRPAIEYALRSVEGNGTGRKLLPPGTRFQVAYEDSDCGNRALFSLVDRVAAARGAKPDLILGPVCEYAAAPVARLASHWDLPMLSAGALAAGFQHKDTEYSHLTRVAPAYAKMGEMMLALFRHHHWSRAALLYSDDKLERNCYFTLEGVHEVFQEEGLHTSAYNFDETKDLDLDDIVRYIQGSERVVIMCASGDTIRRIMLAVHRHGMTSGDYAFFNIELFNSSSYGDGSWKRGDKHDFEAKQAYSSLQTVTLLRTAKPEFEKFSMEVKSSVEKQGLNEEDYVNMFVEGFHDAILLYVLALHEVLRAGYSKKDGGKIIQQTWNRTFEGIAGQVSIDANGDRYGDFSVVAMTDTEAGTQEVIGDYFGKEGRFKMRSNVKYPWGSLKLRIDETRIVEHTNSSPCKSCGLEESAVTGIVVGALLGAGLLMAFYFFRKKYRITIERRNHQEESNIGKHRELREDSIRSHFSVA
Summary of the method: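 Small mesenteric artery rings from male Wistar rats in classical tissue-bath pharmacology. Vessels were preincubated 15 min with M372049 10 μM or osteocrin 100 nM before the vasorelaxant response to test agents was assessed.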

in vivo = conditions: C57BL/6, mouse, po, 10 mg/kg
[5] = target: T3, Atrial natriuretic peptide receptor 3 (Rattus norvegicus, UniProt P41740); test: Agonist activity at NPRC in rat small mesenteric arteries assessed as vasorelaxation preincubated with M372049 for 15 mins followed by compound treatment by Organ bath assay; format: tissue-based, Artery
T3 sequence (P41740 whole entry): T2 sequence (whole entry)

[6] = Clearance in fasted C57BL/6 mouse at 3 mg/kg, iv by LC-MS/MS analysis; format: ADME, organism-based; conditions: in vivo
Cytochrome P450 3A4 [7] = target: T4, Cytochrome P450 3A4 (Homo sapiens, UniProt P08684); test: Inhibition of CYP3A4 in human liver microsomes using testosterone as a substrate preincubated for 10 mins followed by NADPH addition and measured after 10 mins by LC/MS/MS analysis
[8] = Volume of distribution at steady state in fasted C57BL/6 mouse at 3 mg/kg, iv by LC-MS/MS analysis; format: ADME, organism-based; conditions: in vivo, read-out: Vdss
[9] = target: T5, Atrial natriuretic peptide receptor 3 (Homo sapiens) (UniProt P17342); test: Displacement of Flu-P19 probe from human NPR-C (27 to 541 residues) at 300 uM by fluorescence polarization analysis relative to control
T5 sequence (whole entry): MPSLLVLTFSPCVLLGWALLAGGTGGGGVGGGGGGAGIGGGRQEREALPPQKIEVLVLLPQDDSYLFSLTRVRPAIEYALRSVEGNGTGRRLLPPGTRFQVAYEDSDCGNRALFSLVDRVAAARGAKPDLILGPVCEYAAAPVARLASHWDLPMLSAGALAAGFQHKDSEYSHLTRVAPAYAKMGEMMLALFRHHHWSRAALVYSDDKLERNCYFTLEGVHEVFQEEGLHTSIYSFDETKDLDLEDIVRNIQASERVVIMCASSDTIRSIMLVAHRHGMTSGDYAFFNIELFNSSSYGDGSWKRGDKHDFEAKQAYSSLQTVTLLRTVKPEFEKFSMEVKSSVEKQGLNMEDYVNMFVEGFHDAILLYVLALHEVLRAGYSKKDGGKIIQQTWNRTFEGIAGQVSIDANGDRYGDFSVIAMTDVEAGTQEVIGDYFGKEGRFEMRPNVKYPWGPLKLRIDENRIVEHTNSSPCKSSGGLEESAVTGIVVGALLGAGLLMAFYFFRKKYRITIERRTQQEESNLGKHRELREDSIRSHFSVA
Summary of the method: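 Competition fluorescence polarization with NPR-C protein 20 nM and Flu-P19 probe 150 pM (final) in PBS-P with 1% DMSO final; samples were prepared on ice. Primary screen at 300 μM ligand. Read at 485 nm excitation / 520 nm emission. Signal normalized to buffer+probe and protein+probe controls; background blanked with buffer-only PBS-P/1% DMSO.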

[10] = target: T2, Atrial natriuretic peptide receptor 3 (Rattus norvegicus); test: Agonist activity at NPRC in rat aorta assessed as inhibition of cANF4-23 induced vasorelaxation in presence of osteocrin by Organ bath assay; format: tissue-based; conditions: filed as agonist
Cytochrome P450 3A4 [11] = target: T4, Cytochrome P450 3A4; test: Inhibition of CYP3A4 in human liver microsomes using midazolam as a substrate preincubated for 10 mins followed by NADPH addition and measured after 20 mins by LC/MS/MS analysis
[12] = Protein binding in human plasma by equilibrium dialysis assay
[13] = target: T2, Atrial natriuretic peptide receptor 3 (Rattus norvegicus); test: Agonist activity at NPRC in rat aorta assessed as inhibition of cANF4-23 induced vasorelaxation in presence of M372049 by Organ bath assay; format: tissue-based; conditions: filed as agonist
[14] = AUC (0 to infinity) in fasted C57BL/6 mouse at 10 mg/kg, po by LC-MS/MS analysis; format: ADME, organism-based; set-up: time infinity, dose 10 mg/kg, route po; conditions: in vivo
[15] = target: T6, Atrial natriuretic peptide receptor 3 (Homo sapiens, UniProt P17342); test: Binding affinity to CM5 sensor chip immobilized human NPR-C (27 to 541 residues) assessed as dissociation constant by surface plasmon resonance analysis
T6 sequence (P17342 whole entry): T5 sequence (whole entry)

T4 sequence (P08684 whole entry): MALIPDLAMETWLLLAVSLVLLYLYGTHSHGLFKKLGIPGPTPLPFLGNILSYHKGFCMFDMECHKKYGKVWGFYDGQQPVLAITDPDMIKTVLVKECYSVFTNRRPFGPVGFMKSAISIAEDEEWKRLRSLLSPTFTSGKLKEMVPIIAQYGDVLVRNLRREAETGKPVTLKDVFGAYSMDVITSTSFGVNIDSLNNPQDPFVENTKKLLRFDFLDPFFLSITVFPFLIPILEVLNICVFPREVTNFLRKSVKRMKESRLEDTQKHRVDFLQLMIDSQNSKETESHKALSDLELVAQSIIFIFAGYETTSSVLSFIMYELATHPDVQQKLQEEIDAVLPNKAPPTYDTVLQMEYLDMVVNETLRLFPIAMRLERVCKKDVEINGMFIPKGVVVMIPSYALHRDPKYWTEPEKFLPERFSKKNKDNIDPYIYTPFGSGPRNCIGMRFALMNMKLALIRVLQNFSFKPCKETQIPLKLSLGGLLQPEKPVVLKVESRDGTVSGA

CC(=O)Nc1ccc(Nc2ncnc(NCCC(=O)OC(C)(C)C)n2)cc1
EC50 [1]: 10.1 µM
AUC(0-inf) [2]: 448 ng·h/mL
Cmax [3]: 612 ng/mL
Activity [4]: Active
Tmax (in vivo): 15 min
EC50 [5]: 8.64 µM
clearance [6]: 112 mL/min/kg
IC50 (Cytochrome P450 3A4 [7]): > 50 µM
Vd [8]: 1.75 L/kg
Activity [9]: < 17%
Activity [10]: Active
IC50 (Cytochrome P450 3A4 [11]): > 50 µM
PPB [12]: 71%
Activity [13]: Active
AUC(0-inf) [14]: 653 ng·h/mL
Kd [15]: 146 µM
